Measurements published in ChEMBL document CHEMBL4837210 (Eur J Med Chem, 2021).
The source made the active and inactive calls. The calls are words filed in the database; no cut-off is given here.

Assays:
[1] = test system: Staphylococcus aureus; assay: Ratio of MBC to MIC against penicillin-resistant Staphylococcus aureus; assay type: functional
How it was run: (§1)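 MBC/MIC ratio from the broth microdilution MIC (24 h, 37 °C, MH broth) and the MBC (clear wells subcultured on tryptic soy agar, 24 h). A ratio ≤4 is read as bactericidal per CLSI.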

[2] = test system: Staphylococcus aureus; assay: Bactericidal activity against […] Staphylococcus aureus ATCC 25923 assessed as reduction in colony forming unit at 0.5 times MIC by time kill assay; assay type: functional, organism-based
How it was run: (§2)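 Samples at 0, 3, 6, 9, 12 and 24 h were serially diluted in MH broth and plated on tryptic soy agar. CFU/mL from colony counts after 24 h at 37 °C.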

[3] = test system: Staphylococcus aureus; assay: Bactericidal activity against […] Staphylococcus aureus ATCC 25923 assessed as log reduction in colony forming unit at 4 times MIC after 3 hrs by time kill assay; assay type: functional; how it was run: as §2
[4] = molecular target: T1, Cell division protein FtsZ (Bacillus subtilis) (UniProt A5Z1V5); assay: Induction of Bacillus subtilis FtsZ polymerization by fluorescence spectrophotometry; details: dose 2.5-10 µg/ml, time 800.0 sec
T1 sequence (whole entry): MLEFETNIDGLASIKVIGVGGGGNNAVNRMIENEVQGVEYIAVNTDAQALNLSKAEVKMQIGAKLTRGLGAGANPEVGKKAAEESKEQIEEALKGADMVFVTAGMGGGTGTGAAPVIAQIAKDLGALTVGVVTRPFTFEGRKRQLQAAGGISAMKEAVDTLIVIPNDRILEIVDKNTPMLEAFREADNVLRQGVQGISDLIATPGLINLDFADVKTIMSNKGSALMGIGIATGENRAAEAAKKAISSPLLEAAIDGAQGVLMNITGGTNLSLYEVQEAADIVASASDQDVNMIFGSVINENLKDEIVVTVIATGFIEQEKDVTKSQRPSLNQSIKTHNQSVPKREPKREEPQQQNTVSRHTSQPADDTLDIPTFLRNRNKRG
How it was run: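 Light scattering of B. subtilis FtsZ in 20 mM Tris pH 7.4 with 20 mM KCl, 5 mM MgCl₂ and 0.01% Triton X-100. Protein was preincubated in a cuvette with vehicle (2% DMSO) or compound. GTP was added last (2 mM final), and scattering at excitation 411 nm / emission 430 nm was followed for 800 s.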

[5] = test system: Staphylococcus aureus; assay: Antibacterial activity against erythromycin-susceptible Staphylococcus aureus ATCC 25923 assessed as bacterial growth inhibition incubated for 24 hrs by CLSI protocol based broth microdilution method; assay type: functional
[6] = test system: Staphylococcus aureus; assay: Bactericidal activity against methicillin-resistant Staphylococcus aureus ATCC 43300 measured after 24 hrs by CLSI protocol based method; assay type: functional
How it was run: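 MBC after broth microdilution. After 24 h, aliquots from clear wells were plated on tryptic soy agar and incubated aerobically 24 h at 37 °C. MBC was the lowest concentration giving no colonies.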

[7] = test system: Streptococcus pyogenes; assay: Antibacterial activity against erythromycin-resistant Streptococcus pyogenes 2 assessed as bacterial growth inhibition incubated for 24 hrs by CLSI protocol based broth microdilution method; assay type: functional
[8] = test system: Bacillus pumilus; assay: Bactericidal activity against penicillin-susceptible Bacillus pumilus CMCC 63202 measured after 24 hrs by CLSI protocol based method; assay type: functional
How it was run: (§3)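 MBC followed on from the 24 h broth microdilution MIC plates. Aliquots from clear wells were spread on tryptic soy agar and incubated aerobically at 37 °C for 24 h. MBC was the minimum concentration giving no colonies.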

[9] = test system: Enterococcus faecalis; assay: Antibacterial activity against vancomycin-susceptible Enterococcus faecalis ATCC 29212 assessed as bacterial growth inhibition incubated for 24 hrs by CLSI protocol based broth microdilution method; assay type: functional
[10] = test system: Staphylococcus aureus; assay: In vivo antibacterial activity against […] Staphylococcus aureus ATCC 25923 infected in Kunming mouse assessed as reduction in bacterial load at 1 mg/kg, administered 1 hr post bacterial infection and measured after 1 hr post compound treatment; assay type: functional, organism-based
How it was run: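 Kunming mice (~25 g, 6 per group) infected intravenously with 6 × 10⁷ CFU S. aureus ATCC25923 in 0.2 mL saline. About 1 h later, 1, 5 or 25 mg/kg was given intraperitoneally in 0.5 mL vehicle, with linezolid as reference. Orbital blood (100 µL) was taken before and 1 h after treatment, spread on MH agar and counted after 24 h.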

[11] = test system: Staphylococcus aureus; assay: Ratio of MBC to MIC against erythromycin-susceptible Staphylococcus aureus ATCC 25923; assay type: functional; how it was run: as §1
[12] = test system: Pseudomonas aeruginosa; assay: Antibacterial activity against penicillin-susceptible Pseudomonas aeruginosa ATCC27853 assessed as bacterial growth inhibition incubated for 24 hrs by CLSI protocol based broth microdilution method; assay type: functional
[13] = test system: Escherichia coli; assay: Antibacterial activity against penicillin-susceptible Escherichia coli ATCC 25922 assessed as inhibition of bacterial growth measured by broth microdilution method; assay type: functional; details: time 24 hrs
How it was run: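 Broth microdilution in Mueller Hinton broth. A 0.5 McFarland suspension was diluted tenfold, giving an inoculum of 1.5 × 10⁷ cfu/mL. This was added to 2-fold serial compound dilutions from […]. Plates were incubated aerobically at 37 °C for 24 h. MIC was the lowest concentration with no visible turbidity.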

[14] = test system: Bacillus subtilis; assay: Bactericidal activity against penicillin-susceptible Bacillus subtilis ATCC 9372 measured after 24 hrs by CLSI protocol based method; assay type: functional; how it was run: as §3
[15] = test system: Bacillus pumilus; assay: Ratio of MBC to MIC against penicillin-susceptible Bacillus pumilus CMCC 63202; assay type: functional; how it was run: as §1
[16] = test system: Staphylococcus aureus; assay: Bactericidal activity against […] Staphylococcus aureus ATCC 25923 assessed as log reduction in colony forming unit at 2 times MIC after 24 hrs by time kill assay; assay type: functional; how it was run: as §2
[17] = test system: Staphylococcus epidermidis; assay: Ratio of MBC to MIC against penicillin-resistant Staphylococcus epidermidis; assay type: functional; how it was run: as §1
[18] = test system: Enterococcus faecium; assay: Antibacterial activity against vancomycin-resistant Enterococcus faecium ATCC 51559 assessed as bacterial growth inhibition incubated for 24 hrs by CLSI protocol based broth microdilution method; details: ATCC 51559, 24 h
[19] = molecular target: T1, Cell division protein FtsZ (Bacillus subtilis); assay: Induction of Bacillus subtilis FtsZ polymerization assessed as formation of bundling of FtsZ protofilaments at 10 ug/ml after 20 mins by transmission electron microscopic analysis; details: dose 10.0 µg/ml
How it was run: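 B. subtilis FtsZ was incubated with or without compound for 20 min in Tris pH 7.4 polymerization buffer (KCl, MgCl₂, Triton X-100, GTP). Samples were applied to glow-discharged Formvar carbon-coated copper grids for 10 min, negatively stained with 1% phosphotungstic acid for 1 min, air-dried and imaged by TEM.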

[20] = test system: Staphylococcus epidermidis; assay: Antibacterial activity against penicillin-resistant Staphylococcus epidermidis assessed as inhibition of bacterial growth measured by broth microdilution method; assay type: functional; details: time 24 hrs
[21] = test system: Enterococcus faecium; assay: Antibacterial activity against vancomycin-susceptible Enterococcus faecium ATCC19434 assessed as bacterial growth inhibition incubated for 24 hrs by CLSI protocol based broth microdilution method; details: ATCC19434, 24 h
[22] = test system: Pseudomonas aeruginosa; assay: Inhibition of biofilm formation in Pseudomonas aeruginosa ATCC 27853 at 64 ug/ml incubated for 18 hrs by crystal violet staining based method; assay type: functional, organism-based; details: dose 64.0 µg/ml
How it was run: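 P. aeruginosa ATCC27853 was grown overnight in MH medium, washed and diluted to OD₆₂₀ 0.05, grown to mid-log (OD₆₂₀ 0.3–0.5), then rediluted to 0.05. Cultures were grown statically with compound at 37 °C for 18 h. Wells were washed with PBS, fixed in methanol for 15 min and stained with 0.1% crystal violet for 30 min. Stain was solubilized in 1% SDS and read at A540, in triplicate.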

C[n+]1c2ccccc2c(/C=C/c2ccc(C(C)(C)C)cc2)c2ccccc21.[I-]
Ratio [1]: 2
MIC [2]: inactive
Activity [3]: 2.2 CFU
Activity [4]: Dose-Dependent Effect
MIC [5]: 0.5 µg/mL
MBC [6]: 4 µg/mL
MIC [7]: 0.25 µg/mL
MBC [8]: 2 µg/mL
MIC [9]: 2 µg/mL
Activity [10]: inactive
Ratio [11]: 4
MIC [12]: > 64 µg/mL
MIC [13]: > 64 µg/mL
MBC [14]: 0.5 µg/mL
Ratio [15]: 4
Activity [16]: 2.43 CFU
Ratio [17]: 1
MIC [18]: 2 µg/mL
Activity [19]: Active
MIC [20]: 1 µg/mL
MIC [21]: 4 µg/mL
inhibition [22]: inactive
